Measurements: ChEMBL document CHEMBL1150285, “Combination of non-natural D-amino acid derivatives and allophenylnorstatine-dimethylthioproline scaffold in HIV protease inhibitors have high efficacy in mutant HIV” (J Med Chem, 2008)

Tests used:
[1] = test system: Human immunodeficiency virus 1; test: microbe, parasite or virus in culture; format: functional, organism-based; conditions: Human immunodeficiency virus 1, NL432
[2] = test system: Human immunodeficiency virus 1; test: Antiviral activity against wild type HIV1 NL432; format: functional, organism-based; conditions: Human immunodeficiency virus 1, NL432
[3] = test system: Human immunodeficiency virus 1; test: Antiviral activity against HIV1 3B in presence of 10% fetal calf serum and alpha1 acid glycoprotein; format: functional, organism-based; conditions: Human immunodeficiency virus 1, 3B
[4] = test system: Human immunodeficiency virus 1; test: microbe, parasite or virus in culture; format: functional, organism-based; conditions: Human immunodeficiency virus 1, NL432; remark: listed apart in the source
[5] = test system: Human immunodeficiency virus 1; test: Antiviral activity against nelfinavir-resistant HIV1 NL432; format: functional, organism-based; conditions: Human immunodeficiency virus 1, NL432
[6] = Selectivity index, ratio of CC50 for human MT4 cells to EC50 for HIV1 3B
[7] = molecular target: Protease (Human immunodeficiency virus 1) (UniProt Q9YQ12); conditions: at 1 nM
Protease (Human immunodeficiency virus 1), sequence (Q9YQ12 as listed by the source): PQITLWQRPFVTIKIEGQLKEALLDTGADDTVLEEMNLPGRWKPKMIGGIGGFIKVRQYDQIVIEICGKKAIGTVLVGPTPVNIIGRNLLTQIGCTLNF

[8] = test system: Human immunodeficiency virus 1; test: Ratio of EC50 for nelfinavir-resistant HIV1 NL432 to EC50 for wild-type HIV1 NL432; format: functional
[9] = test system: Human immunodeficiency virus 1; test: Antiviral activity against HIV1 3B in presence of 10% fetal calf serum; format: functional, organism-based; conditions: Human immunodeficiency virus 1, 3B
Protease = Protease (Human immunodeficiency virus 1, UniProt Q9YQ12); test: Inhibition of HIV1 protease
Protease, sequence (Q9YQ12 whole entry): as the sequence (Q9YQ12 as listed by the source) above
In short: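 HIV-1 protease (2 µg/mL stock in pH 5.5 acetate buffer) was mixed with test compound (10 nM solution in DMSO) in MES-NaOH buffer, pH 5.5, containing DTT, EDTA and NaCl. The mixture was preincubated 5 min at 37 °C, then started with substrate H-Lys-Ala-Arg-Val-Tyr*Phe(p-NO₂)-Glu-Ala-Nle-NH₂. After 60 min at 37 °C, the reaction was stopped with 1N HCl.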

[10] = Cytotoxicity against human MT4 cells by MTT assay; format: cell-based
[11] = test system: Human immunodeficiency virus 1; test: Antiviral activity against HIV1 3B in human MT4 cells assessed as inhibition of viral-induced cytopathic effect by MTT method; format: functional, organism-based; conditions: Human immunodeficiency virus 1, 3B

IC50 (Protease)	SMILES	EC50 [1]	EC50 [2]	EC50 [3]	EC50 [4]	EC50 [5]	selectivity ratio ([6]; mt4)	inhibition [7]	Ratio EC50 [8]	EC50 [9]	selectivity ratio ([6]; MT4 cells)	CC50 [10]	EC50 [11]
	CSC[C@H](NC(=O)COc1cccc2cnccc12)C(=O)N[C@@H](Cc1ccccc1)[C@H](O)C(=O)N1CSC[C@H]1C(=O)NC(C)(C)C	237 nM	36 nM	529 nM	201 nM	84 nM	> 1400	40%	2.3				
	CC(C)c1nc(CN(C)C(=O)N[C@H](C(=O)N[C@@H](Cc2ccccc2)C[C@H](O)[C@H](Cc2ccccc2)NC(=O)OCc2cncs2)C(C)C)cs1 [RITONAVIR]			422 nM				90%		24 nM			
	Cc1c(O)cccc1C(=O)N[C@@H](CSc1ccccc1)[C@H](O)CN1C[C@H]2CCCC[C@H]2C[C@H]1C(=O)NC(C)(C)C			606 nM				29%	12	21 nM	690		
0.09 nM	Cc1ccccc1CNC(=O)[C@H]1N(C(=O)[C@@H](O)[C@H](Cc2ccccc2)NC(=O)[C@@H](CS(=O)(=O)c2ccc3ccccc3c2)NS(C)(=O)=O)CSC1(C)C							98%			230	19000 nM	81 nM
	COc1ccc(CS(=O)(=O)C[C@@H](NS(C)(=O)=O)C(=O)N[C@@H](Cc2ccccc2)[C@H](O)C(=O)N2CSC(C)(C)[C@H]2C(=O)NCc2ccccc2C)cc1							66%			> 130	> 26000 nM	203 nM
0.11 nM	Cc1ccccc1CNC(=O)[C@H]1N(C(=O)[C@@H](O)[C@H](Cc2ccccc2)NC(=O)[C@@H](CS(=O)(=O)c2ccc(Cl)cc2)NS(C)(=O)=O)CSC1(C)C							95%					
	Cc1ccccc1CNC(=O)[C@H]1N(C(=O)[C@@H](O)[C@H](Cc2ccccc2)NC(=O)[C@@H](CS(=O)(=O)c2ccc(F)cc2)NS(C)(=O)=O)CSC1(C)C							94%			> 130	> 27000 nM	212 nM
	Cc1ccccc1CNC(=O)[C@H]1N(C(=O)[C@@H](O)[C@H](Cc2ccccc2)NC(=O)[C@@H](CSc2ccc3ccccc3n2)NS(C)(=O)=O)CSC1(C)C							28%			50	8500 nM	169 nM
0.083 nM	Cc1ccccc1CNC(=O)[C@H]1N(C(=O)[C@@H](O)[C@H](Cc2ccccc2)NC(=O)[C@@H](CS(=O)(=O)c2cccc3ccccc23)NS(C)(=O)=O)CSC1(C)C							97%			310	19000 nM	61 nM
	Cc1ccccc1CNC(=O)[C@H]1N(C(=O)[C@@H](O)[C@H](Cc2ccccc2)NC(=O)[C@@H](CS(=O)(=O)Cc2ccccc2)NS(C)(=O)=O)CSC1(C)C							66%			> 120	> 27000 nM	219 nM
	Cc1ccc(CS(=O)(=O)C[C@@H](NS(C)(=O)=O)C(=O)N[C@@H](Cc2ccccc2)[C@H](O)C(=O)N2CSC(C)(C)[C@H]2C(=O)NCc2ccccc2C)cc1							52%			> 210	> 26000 nM	125 nM
	CC(=O)N[C@H](CS(=O)(=O)c1ccc2ccccc2n1)C(=O)N[C@@H](Cc1ccccc1)[C@H](O)C(=O)N1CSC(C)(C)[C@H]1C(=O)NCc1ccccc1C							85%			> 290	> 27000 nM	94 nM
	COc1ccc(CS(=O)(=O)C[C@@H](NC(C)=O)C(=O)N[C@@H](Cc2ccccc2)[C@H](O)C(=O)N2CSC(C)(C)[C@H]2C(=O)NCc2ccccc2C)cc1							59%			> 260		
	CC(=O)N[C@H](CSc1cccc2ccccc12)C(=O)N[C@@H](Cc1ccccc1)[C@H](O)C(=O)N1CSC(C)(C)[C@H]1C(=O)NCc1ccccc1C	52 nM	20 nM	401 nM	70 nM	6.3 nM		68%	0.32	14 nM	470	8000 nM	17 nM
	Cc1ccccc1CNC(=O)[C@H]1N(C(=O)[C@@H](O)[C@H](Cc2ccccc2)NC(=O)[C@@H](CSCc2ccccc2)NS(C)(=O)=O)CSC1(C)C	55 nM	20 nM	88 nM	63 nM	1.8 nM		66%	0.09	18 nM	580	9800 nM	17 nM
	Cc1ccccc1CNC(=O)[C@H]1N(C(=O)[C@@H](O)[C@H](Cc2ccccc2)NC(=O)[C@@H](CSc2ccc3ccccc3c2)NS(C)(=O)=O)CSC1(C)C	23 nM	17 nM	88 nM	31 nM	0.8 nM		67%	0.05	8 nM	470	6100 nM	13 nM
	CC(=O)N[C@H](CSc1ccc2ccccc2n1)C(=O)N[C@@H](Cc1ccccc1)[C@H](O)C(=O)N1CSC(C)(C)[C@H]1C(=O)NCc1ccccc1C							27%			64	9700 nM	151 nM
	CC(=O)N[C@H](CCc1ccccc1)C(=O)N[C@@H](Cc1ccccc1)[C@H](O)C(=O)N1CSC(C)(C)[C@H]1C(=O)NCc1ccccc1C	132 nM	78 nM	155 nM	101 nM	18 nM		45%	0.23	25 nM	> 610	> 31000 nM	51 nM
	Cc1ccccc1CNC(=O)[C@H]1N(C(=O)[C@@H](O)[C@H](Cc2ccccc2)NC(=O)[C@@H](CSc2cccc3ccccc23)NS(C)(=O)=O)CSC1(C)C	13 nM	9.3 nM	347 nM	17 nM	0.67 nM		74%	0.07	4 nM	690	4400 nM	6.4 nM
	CC(=O)N[C@H](CSCc1ccc(C)cc1)C(=O)N[C@@H](Cc1ccccc1)[C@H](O)C(=O)N1CSC(C)(C)[C@H]1C(=O)NCc1ccccc1C	27 nM	22 nM	84 nM	41 nM	3.6 nM		76%	0.16	12 nM	730	8800 nM	12 nM
	Cc1ccccc1CNC(=O)[C@H]1N(C(=O)[C@@H](O)[C@H](Cc2ccccc2)NC(=O)[C@@H](CCc2ccccc2)NS(C)(=O)=O)CSC1(C)C							55%			190	11000 nM	59 nM
	CC(=O)N[C@H](CSCc1ccccc1)C(=O)N[C@@H](Cc1ccccc1)[C@H](O)C(=O)N1CSC(C)(C)[C@H]1C(=O)NCc1ccccc1C	21 nM	18 nM	96 nM	40 nM	5.9 nM		81%	0.33	16 nM	1000	15000 nM	15 nM
	CC(=O)N[C@H](CS(=O)(=O)Cc1ccc(C)cc1)C(=O)N[C@@H](Cc1ccccc1)[C@H](O)C(=O)N1CSC(C)(C)[C@H]1C(=O)NCc1ccccc1C							53%			> 340	> 28000 nM	82 nM
	CC(=O)N[C@H](CS(=O)(=O)Cc1ccccc1)C(=O)N[C@@H](Cc1ccccc1)[C@H](O)C(=O)N1CSC(C)(C)[C@H]1C(=O)NCc1ccccc1C							47%			> 240	> 28000 nM	117 nM
	CC(=O)N[C@H](CSc1ccc2ccccc2c1)C(=O)N[C@@H](Cc1ccccc1)[C@H](O)C(=O)N1CSC(C)(C)[C@H]1C(=O)NCc1ccccc1C	32 nM	17 nM	95 nM	65 nM	7.2 nM		53%	0.42	14 nM	460	8300 nM	18 nM
	Cc1ccccc1CNC(=O)[C@H]1N(C(=O)[C@@H](O)[C@H](Cc2ccccc2)NC(=O)[C@@H](CS(=O)(=O)c2ccc3ccccc3n2)NS(C)(=O)=O)CSC1(C)C							91%			> 55	> 26000 nM	473 nM
	Cc1ccc(CSC[C@@H](NS(C)(=O)=O)C(=O)N[C@@H](Cc2ccccc2)[C@H](O)C(=O)N2CSC(C)(C)[C@H]2C(=O)NCc2ccccc2C)cc1	43 nM	17 nM	110 nM	58 nM	1.5 nM		58%	0.09	14 nM	520	8900 nM	17 nM

SMILES	IC50 (Protease)	EC50 [1]	EC50 [2]	EC50 [3]	EC50 [4]	EC50 [5]	selectivity ratio ([6]; mt4)	inhibition [7]	Ratio EC50 [8]	EC50 [9]	selectivity ratio ([6]; MT4 cells)	CC50 [10]	EC50 [11]
CC(=O)N[C@H](CS(=O)(=O)c1ccc2ccccc2c1)C(=O)N[C@@H](Cc1ccccc1)[C@H](O)C(=O)N1CSC(C)(C)[C@H]1C(=O)NCc1ccccc1C	0.086 nM							96%			570	16000 nM	28 nM
CC(=O)N[C@H](CS(=O)(=O)c1cccc2ccccc12)C(=O)N[C@@H](Cc1ccccc1)[C@H](O)C(=O)N1CSC(C)(C)[C@H]1C(=O)NCc1ccccc1C	0.09 nM							97%			400	16000 nM	40 nM
